Source: ChEMBL document CHEMBL3739337, “Alkaloids with Different Carbon Units from Myrioneuron faberi” (J Nat Prod, 2015)

Experiments:
[1] = Therapeutic index, ratio of CC50 for human Huh7.5 cells to EC50 for chimeric HCV FL-J6/JFH/JC1 infected in human Huh7.5 cells; type: cell-based, Huh-7; conditions: read-out: Ratio CC50/EC50
[2] = Cytotoxicity against human Huh7.5 cells; type: cell-based, Huh-7
Method in brief: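 Huh7.5 human liver cells grown in DMEM with 10% inactivated fetal bovine serum and 1% penicillin–streptomycin at 37 °C, 5% CO2.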

[3] = test system: Hepatitis C virus; test: Antiviral activity against chimeric HCV FL-J6/JFH/JC1 infected in human Huh7.5 cells assessed as reduction of intracellular viral RNA level after 72 hrs by RT-PCR assay; type: functional, organism-based, Hepacivirus hominis; conditions: FL-J6/JFH/JC1, Huh-7, 72 h
Method in brief: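 Huh7.5 cells in DMEM with 10% inactivated FBS at 37 °C, 5% CO2, seeded at 3 × 10^4 cells/cm2. After 24 h they were infected (about 45 IU per cell) and given compound or solvent control at the same time. At 72 h, intracellular HCV RNA was measured against GAPDH by one-step RT-PCR (2ΔΔCT). EC50 was derived by the Reed and Muench method.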

O=CC1=CN2[C@@H]3[C@@H](CCC[C@H]3CN3CCCC[C@@H]32)C1
selectivity ratio [1]: > 30.6
CC50 [2]: > 100 µM
EC50 [3]: 3.27 µM

O=C1CC[C@@H]2CCC[C@H]3CN4CCC[C@H](C[C@H]5CCCN6C[C@@H]7CCC[C@H]8CCC(=O)N([C@H]87)[C@H]56)[C@H]4N1[C@H]23
selectivity ratio [1]: > 9.5
CC50 [2]: > 100 µM
EC50 [3]: 10.5 µM

O=C1CC[C@@H]2CCC[C@H]3CN4CCCC[C@H]4N1[C@H]23
selectivity ratio [1]: > 3.3
CC50 [2]: > 100 µM
EC50 [3]: 30.6 µM

COC[C@@H]1CCCN2C[C@@H]3CCC[C@H]4CC(C=O)=CN([C@H]43)[C@@H]12
selectivity ratio [1]: > 109
CC50 [2]: > 100 µM
EC50 [3]: 0.92 µM

C1C[C@H]2CCCN3[C@H]2[C@@H](C1)CN1CCCC[C@@H]13
selectivity ratio [1]: 13
CC50 [2]: 95.9 µM
EC50 [3]: 7.35 µM

CCC[C@H](NC(=O)[C@@H]1[C@H]2CCC[C@H]2CN1C(=O)[C@@H](NC(=O)[C@@H](NC(=O)c1cnccn1)C1CCCCC1)C(C)(C)C)C(=O)C(=O)NC1CC1 [TELAPREVIR]
selectivity ratio [1]: 371
CC50 [2]: 47.8 µM
EC50 [3]: 0.129 µM
